According to ChEMBL document CHEMBL1122809, “Improved synthesis and antitumor activity of 2-bromo-2'-deoxyadenosine” (1984):

Experiments:
M5076 [1] = test: Antitumor activity was evaluated by measuring mean life span in tumor (M5076) inoculated mice at 11.3 mg/kg (qd3hx8),days 1-34; assay type: functional, Mus musculus
Method in brief: (§1)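 Female mice of about 18 g received subcutaneous M5076 implants matching those used for serial passage. Drug was freshly prepared and injected at 0.01 mL/g every 3 h (×8) on every 3rd day from day 1 to day 34, with the dose stated per injection. Controls received 0.154 M NaCl. Groups held 18 mice (11 in one group). Mean life span was reported as mean ± SD, and tumor volume was also assessed.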

L1210 [2] = test: Antitumor activity expressed as life span was determined against inoculated L1210 leukemia cells (1*10e6) in mice by 90 mg/kg dosage of compound (qd (x 3), for days 1, 4, 7); assay type: functional, Mus musculus
Method in brief: (§2)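 Female mice (~18 g, housed six per cage) received L1210 cells intraperitoneally on day 0. Drug was made fresh and injected at 0.01 mL/g; the stated dose is per injection. Controls received the same volume of 0.154 M NaCl. Survival was followed, with deaths assigned to tumour by necropsy or to drug toxicity by set criteria. Life span is given as mean ± SD.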

L1210 [3] = test: Antitumor activity expressed percentage increase in life span was determined against inoculated L1210 leukemia cells (1*10e6) in mice by 140 mg/kg dosage of compound (qd (x 3), for days 1, 4, 7); assay type: functional; conditions: Mus musculus
Method in brief: (§3)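 L1210 cells were given intraperitoneally to female mice (~18 g). Freshly prepared drug was injected at 0.01 mL/g, dose per injection, and saline-injected controls were run. The end point was duration of survival. ILS was calculated as percent increase in mean life span over controls. Mice surviving 60 days or more counted as long-term survivors, scored as 60 days.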

L1210 [4] = test: Antitumor activity expressed as life span was determined against inoculated L1210 leukemia cells (1*10e6) in mice by 45 mg/kg dosage of compound (qd (x 3), for days 1, 4, 7); assay type: functional, Mus musculus; method in brief: as §2
L1210 [5] = test: Antitumor activity expressed percentage increase in life span was determined against inoculated L1210 leukemia cells (1*10e6) in mice by 110 mg/kg dosage of compound (qd (x 3), for days 1-7); assay type: functional; conditions: Mus musculus; method in brief: as §3
M5076 [6] = test: Antitumor activity was evaluated by measuring mean life span in tumor (M5076) inoculated mice at 22.5 mg/kg (qd3hx8),days 1-34; assay type: functional, Mus musculus; method in brief: as §1
L1210 [7] = test: Antitumor activity expressed as life span was determined against inoculated L1210 leukemia cells (1*10e6) in mice by 110 mg/kg dosage of compound (qd (x 3), for days 1- 7); assay type: functional, Mus musculus; method in brief: as §2
L1210 [8] = test: Antitumor activity expressed percentage increase in life span was determined against inoculated L1210 leukemia cells (1*10e6) in mice by 22.5 mg/kg dosage of compound (qd (x 3), for days 1, 4, 7,10,13,16); assay type: functional; conditions: Mus musculus; method in brief: as §3
B16 melanoma (mouse) = test: Antitumor activity expressed percentage increase in life span was determined against inoculated B16 melanoma in mice by 22.5 mg/kg dosage of compound (qd3hx8), for days 1,4,7,10
L1210 [9] = test: Antitumor activity expressed percentage increase in life span was determined against inoculated L1210 leukemia cells (1*10e5) in mice by 22.5 mg/kg dosage of compound (qd (x 3), for days 1, 4, 7); assay type: functional; conditions: Mus musculus; method in brief: as §3
L1210 [10] = test: Antitumor activity expressed as life span was determined against inoculated L1210 leukemia cells (1*10e5) in mice by 22.5 mg/kg dosage of compound (qd (x 3), for days 1, 4, 7); assay type: functional, Mus musculus; method in brief: as §2
L1210 [11] = test: Antitumor activity expressed percentage increase in life span was determined against inoculated L1210 leukemia cells (1*10e6) in mice by 11.3 mg/kg dosage of compound (qd (x 3), for days 1, 4, 7); assay type: functional; conditions: Mus musculus; method in brief: as §3
L1210 [12] = test: Antitumor activity expressed as life span was determined against inoculated L1210 leukemia cells (1*10e5) in mice by 45 mg/kg dosage of compound (qd (x 3), for days 1,5,9); assay type: functional, Mus musculus; method in brief: as §2
L1210 [13] = test: Antitumor activity expressed as life span was determined against inoculated L1210 leukemia cells (1*10e5) in mice by 17.3 mg/kg dosage of compound (qd (x 3), for days 1,5,9); assay type: functional, Mus musculus; method in brief: as §2
L1210 [14] = test: Antitumor activity expressed percentage increase in life span was determined against inoculated L1210 leukemia cells (1*10e6) in mice by 90 mg/kg dosage of compound (qd (x 3), for days 1, 4, 7); assay type: functional; conditions: Mus musculus
Method in brief: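 Female mice of about 18 g (BDF1, DBA/2 or C57Bl/6 stocks used) were inoculated intraperitoneally with 1 × 10^6 L1210 cells. Freshly prepared drug was given once daily from about 24 h after inoculation at 0.01 mL/g, with the dose stated per injection. Controls received 0.154 M NaCl, and groups held 6 mice. %ILS was taken from mean survival, with mice alive at 60 days or more counted as 60 days.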

L1210 [15] = test: Antitumor activity expressed as life span was determined against inoculated L1210 leukemia cells (1*10e6) in mice by 5.6 mg/kg dosage of compound (qd (x 3), for days 1, 4, 7); assay type: functional, Mus musculus; method in brief: as §2

Work on `Nc1nc(Br)nc2c1ncn2[C@H]1C[C@H](O)[C@@H](CO)O1` yielded a Life span (M5076 [1]) of 39.72 days, a Life span (L1210 [2]) of 7 days and an ILS at 140 mg/kg (L1210 [3]) of 26%. The Life span (L1210 [4]) was 13.5 days, the ILS at 110 mg/kg (L1210 [5]) was 0% and the Life span (M5076 [6]) was 46.41 days. It also gave a Life span (L1210 [7]) of 4.17 days, an ILS at 22.5 mg/kg (L1210 [8]) of 127% and an ILS at 22.5 mg/kg (B16 melanoma (mouse)) of 50%. For the same compound, the ILS at 22.5 mg/kg (L1210 [9]) was 224%, the Life span (L1210 [10]) was 23.75 days and the ILS at 11.3 mg/kg (L1210 [11]) was 104%. For the same compound, the Life span (L1210 [12]) was 37.73 days, the Life span (L1210 [13]) was 14 days and the ILS at 90 mg/kg (L1210 [14]) was 11%. For the same compound, the Life span (L1210 [15]) was 11.08 days.
